Laboratory results taken from ChEMBL document CHEMBL1136980, “Synthesis of novel 3-(1-(1-substituted piperidin-4-yl)-1H-1,2,3-triazol-4-yl)-1,2,4-oxadiazol-5(4H)-one as antifungal agents” (2009).
≈ marks a conversion by molar mass, not a printed value. Calls of active or inactive are those of the source. The calls are words filed in the database; no cut-off is given here.

Assays:
Aspergillus flavus [1] = assay: Antifungal activity against Aspergillus flavus NCIM 539 by agar plate assay; type: functional
Summary of the method: (§1)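 In vitro MIC determined by standard agar plate method (cup plate format). Compounds were tested in dimethyl sulfoxide, with DMSO alone as solvent control. Miconazole and fluconazole served as reference standards.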

Aspergillus niger [2] = assay: Antifungal activity against Aspergillus niger NCIM 1196 by agar plate assay; type: functional; summary of the method: as §1
Candida albicans [3] = assay: Antifungal activity against Candida albicans NCIM 3471 by agar plate assay; type: functional; summary of the method: as §1
Cryptococcus neoformans [4] = assay: Antifungal activity against Cryptococcus neoformans NCIM 576 by agar plate assay; type: functional; summary of the method: as §1
Fusarium oxysporum = assay: Antifungal activity against Fusarium oxysporum NCIM 1332 by agar plate assay; type: functional; summary of the method: as §1
Cryptococcus neoformans [5] = assay: Antifungal activity against Cryptococcus neoformans NCIM 576 at 200 ug/mL by agar plate assay; type: functional, organism-based
Candida albicans [6] = assay: Antifungal activity against Candida albicans NCIM 3471 at 200 ug/mL by agar plate assay; type: functional, organism-based
Aspergillus niger [7] = assay: Antifungal activity against Aspergillus niger NCIM 1196 at 200 ug/mL by agar plate assay; type: functional, organism-based
Aspergillus flavus [8] = assay: Antifungal activity against Aspergillus flavus NCIM 539 at 200 ug/mL by agar plate assay; type: functional, organism-based

SMILES: CC(=O)N1CCC(n2cc(-c3noc(=O)[nH]3)nn2)CC1
- MIC (Aspergillus flavus [1]): 31 µg/mL (≈ 111 µM)
- MIC (Aspergillus niger [2]): 31 µg/mL (≈ 111 µM)
- MIC (Candida albicans [3]): 60 µg/mL (≈ 216 µM)
- MIC (Cryptococcus neoformans [4]): 65 µg/mL (≈ 234 µM)
- MIC (Fusarium oxysporum): 61 µg/mL (≈ 219 µM)

SMILES: OC(Cn1cncn1)(Cn1cncn1)c1ccc(F)cc1F [FLUCONAZOLE]
- MIC (Aspergillus flavus [1]): 5 µg/mL (≈ 16.3 µM)
- MIC (Aspergillus niger [2]): 10 µg/mL (≈ 32.7 µM)
- MIC (Candida albicans [3]): 5 µg/mL (≈ 16.3 µM)
- MIC (Cryptococcus neoformans [4]): 5 µg/mL (≈ 16.3 µM)
- MIC (Fusarium oxysporum): 5 µg/mL (≈ 16.3 µM)

SMILES: CN1CCC(n2cc(-c3noc(=O)[nH]3)nn2)CC1
- MIC (Aspergillus flavus [1]): 10 µg/mL (≈ 40 µM)
- MIC (Aspergillus niger [2]): 12.5 µg/mL (≈ 49.9 µM)
- MIC (Candida albicans [3]): 20 µg/mL (≈ 79.9 µM)
- MIC (Cryptococcus neoformans [4]): 60 µg/mL (≈ 240 µM)
- MIC (Fusarium oxysporum): 25 µg/mL (≈ 99.9 µM)

SMILES: CC(C)(C)OC(=O)N1CCC(n2cc(/C(N)=N/O)nn2)CC1
- MIC (Aspergillus flavus [1]): 20 µg/mL (≈ 64.4 µM)
- MIC (Aspergillus niger [2]): 20 µg/mL (≈ 64.4 µM)
- MIC (Candida albicans [3]): 35 µg/mL (≈ 113 µM)
- MIC (Cryptococcus neoformans [4]): 40 µg/mL (≈ 129 µM)
- MIC (Fusarium oxysporum): 35 µg/mL (≈ 113 µM)

SMILES: CC(C)(C)OC(=O)N1CCC(n2cc(C#N)nn2)CC1
- MIC (Aspergillus flavus [1]): 55 µg/mL (≈ 198 µM)
- MIC (Aspergillus niger [2]): 50 µg/mL (≈ 180 µM)
- Activity (Cryptococcus neoformans [5]): inactive
- Activity (Candida albicans [6]): inactive
- MIC (Fusarium oxysporum): 90 µg/mL (≈ 325 µM)

SMILES: Cc1ccc(S(=O)(=O)N2CCC(n3cc(-c4noc(=O)[nH]4)nn3)CC2)cc1
- MIC (Aspergillus flavus [1]): 25 µg/mL (≈ 64 µM)
- MIC (Aspergillus niger [2]): 20 µg/mL (≈ 51.2 µM)
- MIC (Candida albicans [3]): 30 µg/mL (≈ 76.8 µM)
- MIC (Cryptococcus neoformans [4]): 40 µg/mL (≈ 102 µM)
- MIC (Fusarium oxysporum): 33 µg/mL (≈ 84.5 µM)

SMILES: CC(C)(C)OC(=O)N1CCC(n2cc(-c3noc(=O)[nH]3)nn2)CC1
- MIC (Aspergillus flavus [1]): 15 µg/mL (≈ 44.6 µM)
- MIC (Aspergillus niger [2]): 20 µg/mL (≈ 59.5 µM)
- Activity (Cryptococcus neoformans [5]): inactive
- MIC (Candida albicans [3]): 30 µg/mL (≈ 89.2 µM)
- MIC (Fusarium oxysporum): 25 µg/mL (≈ 74.3 µM)

SMILES: CCC(=O)N1CCC(n2cc(-c3noc(=O)[nH]3)nn2)CC1
- MIC (Aspergillus flavus [1]): 42 µg/mL (≈ 144 µM)
- MIC (Aspergillus niger [2]): 42 µg/mL (≈ 144 µM)
- MIC (Candida albicans [3]): 85 µg/mL (≈ 291 µM)
- MIC (Cryptococcus neoformans [4]): 85 µg/mL (≈ 291 µM)
- MIC (Fusarium oxysporum): 90 µg/mL (≈ 308 µM)

SMILES: CS(=O)(=O)N1CCC(n2cc(-c3noc(=O)[nH]3)nn2)CC1
- MIC (Aspergillus flavus [1]): 15 µg/mL (≈ 47.7 µM)
- MIC (Aspergillus niger [2]): 10 µg/mL (≈ 31.8 µM)
- MIC (Candida albicans [3]): 20 µg/mL (≈ 63.6 µM)
- MIC (Cryptococcus neoformans [4]): 27.5 µg/mL (≈ 87.5 µM)
- MIC (Fusarium oxysporum): 25 µg/mL (≈ 79.5 µM)

SMILES: O=C(c1ccc(Cl)cc1)N1CCC(n2cc(-c3noc(=O)[nH]3)nn2)CC1
- MIC (Aspergillus flavus [1]): 20 µg/mL (≈ 53.4 µM)
- MIC (Aspergillus niger [2]): 25 µg/mL (≈ 66.7 µM)
- MIC (Candida albicans [3]): 40 µg/mL (≈ 107 µM)
- MIC (Cryptococcus neoformans [4]): 40 µg/mL (≈ 107 µM)
- MIC (Fusarium oxysporum): 55 µg/mL (≈ 147 µM)

SMILES: CC(C)(C)OC(=O)N1CCC(n2cc(C(N)=O)nn2)CC1
- MIC (Aspergillus flavus [1]): 27 µg/mL (≈ 91.4 µM)
- MIC (Aspergillus niger [2]): 25 µg/mL (≈ 84.6 µM)
- MIC (Candida albicans [3]): 50 µg/mL (≈ 169 µM)
- MIC (Cryptococcus neoformans [4]): 45 µg/mL (≈ 152 µM)
- MIC (Fusarium oxysporum): 55 µg/mL (≈ 186 µM)

SMILES: CCCC(=O)N1CCC(n2cc(-c3noc(=O)[nH]3)nn2)CC1
- Activity (Aspergillus niger [7]): inactive
- Activity (Aspergillus flavus [8]): inactive
- MIC (Candida albicans [3]): 90 µg/mL (≈ 294 µM)
- MIC (Cryptococcus neoformans [4]): 85 µg/mL (≈ 277 µM)
- MIC (Fusarium oxysporum): 95 µg/mL (≈ 310 µM)

SMILES: CCOC(=O)c1cn(C2CCN(C(=O)OC(C)(C)C)CC2)nn1
- MIC (Aspergillus flavus [1]): 22 µg/mL (≈ 67.8 µM)
- MIC (Aspergillus niger [2]): 19 µg/mL (≈ 58.6 µM)
- MIC (Candida albicans [3]): 40 µg/mL (≈ 123 µM)
- MIC (Cryptococcus neoformans [4]): 35 µg/mL (≈ 108 µM)
- MIC (Fusarium oxysporum): 44 µg/mL (≈ 136 µM)

SMILES: O=C(c1ccccc1)N1CCC(n2cc(-c3noc(=O)[nH]3)nn2)CC1
- MIC (Aspergillus flavus [1]): 42 µg/mL (≈ 123 µM)
- MIC (Aspergillus niger [2]): 42 µg/mL (≈ 123 µM)
- MIC (Candida albicans [3]): 85 µg/mL (≈ 250 µM)
- MIC (Cryptococcus neoformans [4]): 85 µg/mL (≈ 250 µM)
- MIC (Fusarium oxysporum): 88 µg/mL (≈ 259 µM)

SMILES: Clc1ccc(COC(Cn2ccnc2)c2ccc(Cl)cc2Cl)c(Cl)c1 (stereo not given) [MICONAZOLE]
- MIC (Aspergillus flavus [1]): 12.5 µg/mL (≈ 30 µM)
- MIC (Aspergillus niger [2]): 12.5 µg/mL (≈ 30 µM)
- MIC (Candida albicans [3]): 25 µg/mL (≈ 60.1 µM)
- MIC (Cryptococcus neoformans [4]): 25 µg/mL (≈ 60.1 µM)
- MIC (Fusarium oxysporum): 25 µg/mL (≈ 60.1 µM)

SMILES: O=c1[nH]c(-c2cn(C3CCNCC3)nn2)no1
- MIC (Aspergillus flavus [1]): 15 µg/mL (≈ 63.5 µM)
- MIC (Aspergillus niger [2]): 15 µg/mL (≈ 63.5 µM)
- Activity (Cryptococcus neoformans [5]): inactive
- MIC (Candida albicans [3]): 27.5 µg/mL (≈ 116 µM)
- MIC (Fusarium oxysporum): 25 µg/mL (≈ 106 µM)

SMILES: CCN1CCC(n2cc(-c3noc(=O)[nH]3)nn2)CC1
- MIC (Aspergillus flavus [1]): 19 µg/mL (≈ 71.9 µM)
- MIC (Aspergillus niger [2]): 19 µg/mL (≈ 71.9 µM)
- MIC (Candida albicans [3]): 37 µg/mL (≈ 140 µM)
- MIC (Cryptococcus neoformans [4]): 39 µg/mL (≈ 148 µM)
- MIC (Fusarium oxysporum): 39 µg/mL (≈ 148 µM)
